Several values for one entry are separate records, joined by “and”; a condition that tells them apart may be missing. Equal entries are not always repeated.
Key:
[1] = Regional brain distribution in rat cortex was determined after 60 min of intravenous administration of the compound; [125I]- is used as radioactive isotope; format: ADME; conditions: in vivo, 1 h
Method in brief: (§1)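 Rats, three per group, injected with 10 μCi tracer in 0.2 mL saline via the femoral vein under ether anesthesia and killed by cardiac excision at the stated time. Cortex (frontal plus occipital), striatum, hippocampus, cerebellum and hypothalamus were dissected, weighed and gamma-counted. Values are % dose/g, calculated by comparison with counts of a 100-fold diluted aliquot of the injected dose.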

[2] = Regional brain distribution in rat cortex was determined after 6 hours of intravenous administration of the compound; [125I]- is used as radioactive isotope; format: ADME; conditions: in vivo; method in brief: as §1
[3] = Regional brain distribution in rat striatum was determined after 2 min of intravenous administration of the compound; [125I]- is used as radioactive isotope; format: ADME, tissue-based; conditions: in vivo; method in brief: as §1
[4] = Regional brain distribution in rat cortex was determined after 24-hours of intravenous administration of the compound; [125I]- is used as radioactive isotope; format: ADME; conditions: in vivo; method in brief: as §1
[5] = Distribution ratio in striatum and cerebellum was determined after 240 min of intravenous administration of the compound; [125I]- is used as radioactive isotope; format: ADME, tissue-based; conditions: rat, 4 h
Method in brief: (§2)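 Rats, three per group, given 10 μCi tracer in 0.2 mL saline into the femoral vein under ether anesthesia, then killed by cardiac excision at the stated time. Brain regions were dissected, weighed and counted. Percent dose/g was calculated against a 1% diluted aliquot of the injected dose. The ratio is (region − cerebellum)/cerebellum on a % dose/g basis, with cerebellum as background.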

[6] = Distribution ratio in hippocampus and cerebellum was determined after 2 min of intravenous administration of the compound; [125I]- is used as radioactive isotope; format: ADME, tissue-based; conditions: rat
Method in brief: (§3)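 After femoral-vein injection of 10 μCi [¹²⁵I] tracer in 0.2 mL saline under ether anaesthesia (three rats per group), brain regions were dissected, weighed and counted: cortex (frontal plus occipital), hippocampus, hypothalamus and cerebellum. %dose/g was calculated against a diluted injected-dose standard. Ratio = (region − cerebellum)/cerebellum on a %dose/g basis, with cerebellum as the background region.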

[7] = Distribution ratio in hippocampus and cerebellum was determined after 6 hrs of intravenous administration of the compound; [125I]- is used as radioactive isotope; format: ADME, tissue-based; conditions: rat; method in brief: as §3
[8] = Regional brain distribution in rat striatum was determined after 60 min of intravenous administration of the compound; [125I]- is used as radioactive isotope; format: ADME, tissue-based; conditions: in vivo, 1 h; method in brief: as §1
[9] = Distribution ratio in hypothalamus and cerebellum was determined after 6 hours of intravenous administration of the compound; [125I]- is used as radioactive isotope; format: ADME, tissue-based; conditions: rat; method in brief: as §2
[10] = Distribution ratio in hypothalamus and cerebellum was determined after 24 hours of intravenous administration of the compound; [125I]- is used as radioactive isotope; format: ADME, tissue-based; conditions: rat; method in brief: as §3
[11] = Regional brain distribution in rat striatum was determined after 24 hours of intravenous administration of the compound; [125I]- is used as radioactive isotope; format: ADME, tissue-based; conditions: in vivo; method in brief: as §1
[12] = Regional brain distribution in rat cerebellum was determined after 6 hours of intravenous administration of the compound; [125I]- is used as radioactive isotope; format: ADME, tissue-based; conditions: in vivo; method in brief: as §1
[13] = Regional brain distribution in rat hippocampus was determined after 60 min of intravenous administration of the compound; [125I]- is used as radioactive isotope; format: ADME, tissue-based; conditions: in vivo, 1 h; method in brief: as §1
[14] = Distribution ratio in cortex and cerebellum was determined after 30 min of intravenous administration of the compound; [125I]- is used as radioactive isotope; format: ADME, tissue-based; conditions: rat, 0.5 h; method in brief: as §3
[15] = Regional brain distribution in rat cerebellum was determined after 2 min of intravenous administration of the compound; [125I]- is used as radioactive isotope; format: ADME, tissue-based; conditions: in vivo; method in brief: as §1
[16] = Regional brain distribution in rat hippocampus was determined after 2 min of intravenous administration of the compound; [125I]- is used as radioactive isotope; format: ADME, tissue-based; conditions: in vivo; method in brief: as §1
[17] = Regional brain distribution in rat hippocampus was determined after 240 min of intravenous administration of the compound; [125I]- is used as radioactive isotope; format: ADME, tissue-based; conditions: in vivo, 4 h; method in brief: as §1
[18] = Regional brain distribution in rat hippocampus was determined after 11 hours of intravenous administration of the compound; [125I]- is used as radioactive isotope; format: ADME, tissue-based; conditions: in vivo; method in brief: as §1
[19] = Regional brain distribution in rat hypothalamus was determined after 120 min of intravenous administration of the compound; [125I]- is used as radioactive isotope; format: ADME, tissue-based; conditions: in vivo, 2 h; method in brief: as §1
[20] = Biodistribution in rat lung was determined after 2 min of intravenous administration of the compound; [125I]- is used as radioactive isotope; format: ADME, organism-based; conditions: in vivo
Method in brief: (§4)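 Rats under ether anesthesia, three per group, received 10 μCi tracer in 0.2 mL saline into the femoral vein. They were killed by cardiac excision under ether at each time point. Organs were removed, weighed and counted. Percent dose per organ was calculated against a 1%-of-injected-dose standard counted at the same time.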

[21] = Biodistribution in rat blood was determined after 60 min of intravenous administration of the compound; [125I]- is used as radioactive isotope; format: ADME, organism-based; conditions: in vivo, 1 h; method in brief: as §4
[22] = Biodistribution in rat heart was determined after 60 min of intravenous administration of the compound; [125I]- is used as radioactive isotope; format: ADME, organism-based; conditions: in vivo, 1 h; method in brief: as §4
[23] = Biodistribution in rat thyroid was determined after 120 min of intravenous administration of the compound; [125I]- is used as radioactive isotope; format: ADME, organism-based, Thyroid gland; conditions: in vivo, 2 h
Method in brief: (§5)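 Rats, three per group, under ether anaesthesia, received 10 μCi of [¹²⁵I]-labelled tracer in 0.2 mL saline into the femoral vein. They were killed by cardiac excision under ether at each time point. Organs were removed, weighed and counted. Percent dose per organ was calculated against counts of a 1% aliquot of the injected dose (100-fold diluted) counted at the same time.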

[24] = Biodistribution in rat muscle was determined after 2 min of intravenous administration of the compound; [125I]- is used as radioactive isotope; format: ADME, organism-based, Muscle tissue; conditions: in vivo; method in brief: as §5
[25] = Biodistribution in rat skin was determined after 120 min of intravenous administration of the compound; [125I]- is used as radioactive isotope; format: ADME, organism-based, Zone of skin; conditions: in vivo, 2 h; method in brief: as §5
[26] = Biodistribution in rat brain was determined after 240 min of intravenous administration of the compound; [125I]- is used as radioactive isotope; format: ADME, organism-based; conditions: in vivo, 4 h; method in brief: as §4
[27] = Biodistribution in rat heart was determined after 240 min of intravenous administration of the compound; [125I]- is used as radioactive isotope; format: ADME, organism-based; conditions: in vivo, 4 h; method in brief: as §4
[28] = Biodistribution in rat skin was determined after 11 hours of intravenous administration of the compound; [125I]- is used as radioactive isotope; format: ADME, organism-based, Zone of skin; conditions: in vivo; method in brief: as §5
[29] = Biodistribution in rat blood was determined after 11 hours of intravenous administration of the compound; [125I]- is used as radioactive isotope; format: ADME, organism-based; conditions: in vivo; method in brief: as §4
[30] = Biodistribution in rat spleen was determined after 6 hours of intravenous administration of the compound; [125I]- is used as radioactive isotope; format: ADME, organism-based; conditions: in vivo; method in brief: as §5
[31] = Biodistribution in rat liver was determined after 240 min of intravenous administration of the compound; [125I]- is used as radioactive isotope; format: ADME, organism-based; conditions: in vivo, 4 h; method in brief: as §4
[32] = Biodistribution in rat muscle was determined after 60 min of intravenous administration of the compound; [125I]- is used as radioactive isotope; format: ADME, organism-based, Muscle tissue; conditions: in vivo, 1 h; method in brief: as §5
[33] = Biodistribution in rat kidney was determined after 240 min of intravenous administration of the compound; [125I]- is used as radioactive isotope; format: ADME, organism-based; conditions: in vivo, 4 h; method in brief: as §4
[34] = Biodistribution in rat thyroid was determined after 60 min of intravenous administration of the compound; [125I]- is used as radioactive isotope; format: ADME, organism-based, Thyroid gland; conditions: in vivo, 1 h; method in brief: as §5

CN(C)Cc1ccccc1Oc1ccc(I)cc1N
Dose/g [1]: 0.95%
Dose/g [2]: 0.04%
Dose/g [3]: 0.77%
Dose/g [4]: 0.004%
Dose/g [5]: 3.11%
Dose/g [6]: 0.13%
Dose/g [7]: 1.21%
Dose/g [8]: 1.02%
Dose/g [9]: 2.64%
Dose/g [10]: 0.23%
Dose/g [11]: 0.0039%
Dose/g [12]: 0.027%
Dose/g [13]: 0.94%
Dose/g [14]: 0.96%
Dose/g [15]: 0.79% and 0.64%
Dose/g [16]: 0.86%
Dose/g [17]: 0.2%
Dose/g [18]: 0.01%
Dose/g [19]: 0.92%
Dose [20]: 17.2%
Dose [21]: 3.89%
Dose [22]: 0.2%
Dose [23]: 0.96%
Dose [24]: 25.9%
Dose [25]: 12.5%
Dose [26]: 0.33%
Dose [27]: 0.08%
Dose [28]: 10.9%
Dose [29]: 2.52%
Dose [30]: 0.11% and 0.05%
Dose [31]: 3.52%
Dose [32]: 12.9%
Dose [33]: 0.61%
Dose [34]: 0.41%

Reference: ChEMBL document CHEMBL1137220, “2-(2-(dimethylaminomethyl)phenoxy)-5-iodophenylamine: an improved serotonin transporter imaging agent” (J Med Chem, 2004)
